Rpn11 block – inhibitors of human proteasome Rpn11 | O00487 | human 26S proteasome, Ub4-pepOG fluorescence polarization; 20S core pre-blocked with epoxomicin | 360,000 compounds, 0.59% hits | inhibition, % at 20 µM | AID 588493;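 active means inhibition at 20 µM, scaled to each plate's controls, above about 33%, limit read from the data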
DNMT1 block – DNMT1 (human) enzyme inhibition; P26358; DNMT1 molecular beacon, Hinp1I cleavage, fluorescence; inhibition (reported as % activation of signal), % at 10 µM; 360,000 compounds, 0.83% hits; in the data active means inhibition above about 50%
Scp1 inh – blocks human Scp-1 phosphatase activity | Q9GZU7 | Recombinant Scp1, phosphopeptide, malachite green phosphate absorbance | inhibition, % at 20 µM | 340,000 compounds, 0.88% hits | AID 493091;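 active means inhibition above about 50% at 20 µM, limit read from the data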;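 further: plate controls were DMSO wells with enzyme for no effect and wells lacking enzyme for full effect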
Target sequence (Q9GZU7 76-261 limits assumed): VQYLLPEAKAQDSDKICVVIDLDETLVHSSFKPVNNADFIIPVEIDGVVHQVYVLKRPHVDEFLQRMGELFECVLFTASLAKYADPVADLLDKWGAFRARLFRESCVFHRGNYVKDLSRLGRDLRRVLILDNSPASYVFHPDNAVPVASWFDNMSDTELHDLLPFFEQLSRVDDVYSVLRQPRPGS
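assay system = SCP-1 phosphatase catalytic domain, residues 76-261 | buffer or medium = 50 mM Tris acetate pH 5.5, 0.005% Tween-20, 10 mM MgCl2 | incubation = enzyme reaction 45 min at room temperature, colour 5 min, stabilisation 30 min | signal = Phosphate-binding colour reagent, absorbance read at 630 nm | measure = % inhibition at 20 µM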
SUMO1 PPI mod – alters human SUMO1 binding to SIM partners. P63165. SUMO1 binding to a labelled peptide, TR-FRET, 1 h. inhibition, % at 20 µM. 360,000 compounds, 0.33% hits; in the data active means inhibition above about 37%
Target sequence (P63165 whole entry, looked up): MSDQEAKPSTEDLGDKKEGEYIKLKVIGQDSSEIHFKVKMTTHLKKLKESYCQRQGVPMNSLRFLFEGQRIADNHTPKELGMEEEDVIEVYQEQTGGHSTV
STEP block – STEP (human) phosphatase inhibition; recombinant STEP, OMFP fluorogenic substrate, fluorescence; inhibition, % at 20 µM; 360,000 compounds, 0.25% hits; AID 588621;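 active means inhibition at 20 µM, scaled per plate between control wells, above about 37%, limit read from the data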;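 further: 0% = DMSO with enzyme and substrate and 100% = substrate only without enzyme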
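Also added – OMFP at 25 µM · Test system – STEP tyrosine phosphatase · Technique – FITC-channel fluorescence of OMFP product · Schedule – 20 min at room temperature, dark · Evaluation – control-normalized % inhibition with plate pattern correction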
LMPTP block – blocks human LMPTP phosphatase | P24666 | 360,000 compounds, 0.22% hits | AID 651560 | inhibition, % at 20 µM | recombinant LMPTP-A, OMFP fluorogenic substrate, fluorescence intensity;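 active means compounds that cut the enzyme signal by at least half of the control window in the single-dose screen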;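 further: plate controls were DMSO wells with enzyme plus substrate for no effect and substrate without enzyme for full effect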
Target sequence (P24666 whole entry, looked up): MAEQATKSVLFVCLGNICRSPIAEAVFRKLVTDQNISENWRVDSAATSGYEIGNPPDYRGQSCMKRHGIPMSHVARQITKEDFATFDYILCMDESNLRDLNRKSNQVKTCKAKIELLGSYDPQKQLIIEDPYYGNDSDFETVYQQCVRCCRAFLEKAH
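Assay system: LMPTP-A, protein tyrosine phosphatase of low molecular weight / Medium: pH 6.0 Bis-Tris buffer with DTT and Triton X-100 / Schedule: 50 min enzyme reaction at room temperature, protected from light / Measured by: endpoint fluorescence intensity from OMFP dephosphorylation / Read-out basis: % inhibition relative to no-enzyme and uninhibited control wells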
Beacon interf DR – shows spectral interference in the DNMT1 beacon assay | shares compounds with DNMT1 block | molecular beacon fluorescence, spectral interference counter-screen | IC50, µM | 200 tested, under 10 active | AID 602382; call rule not given here
DNMT1 inh conf – confirmation of human DNMT1 inhibitors; inhibition, % at 10 µM; 2,300 compounds, 8% hits; DNMT1 molecular beacon HinP1I cleavage, fluorescence; shares compounds with DNMT1 block;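 active means average inhibition of at least 30% in the single-concentration confirmation test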
DNMT1 interf – shows spectral interference in the DNMT1 beacon assay; shares compounds with DNMT1 block; DNMT1 molecular beacon spectral interference counterscreen, fluorescence 485/520; activation (fluorescence interference), % at 10 µM; 2,300 compounds, 1% hits;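 active means activation of at least 30% at 10 µM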;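 further: DNMT1 catalytic domain with a HinP1I cleavage step and a FAM/dabcyl DNA beacon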
* hit, by the source's call; . = no result given. Only some compounds are listed: those with a hit (about 2.3% of all), similar ones and a draw of the others.

SMILES	Rpn11 block	DNMT1 block	Scp1 inh	SUMO1 PPI mod	STEP block	LMPTP block	DNMT1 inh conf	DNMT1 interf	others
O=C1c2ccccc2C(=O)N1Cc1ccco1	-12	0	-10	-8	-7	0	.	.
CC(=O)Oc1ccccc1/C=C/c1ccc2ccccc2[n+]1C	9	1	17	-29	-3	-1	.	.
Cc1cccc(Nc2nnc(SCC(=O)NC(=O)Nc3ccc4c(c3)OCCO4)s2)c1	-4	50*	-5	0	1	-1	-1	2
CCC(NC(=O)c1cccc(Cn2nc(C)c([N+](=O)[O-])c2C)c1)c1ccc(C(C)C)cc1 (stereo unspecified)	5	55*	0	1	0	5	2	5
CCOc1ccc(-n2c(SCC(=O)N3CCc4ccccc43)nnc2-c2c[nH]c3ccccc23)cc1	5	80*	13	15	4	16	-1	-6
CC1CCCN(C(=O)c2ccc3c(=O)n4nc(Nc5ccccc5)sc4nc3c2)C1 (stereo unspecified)	-7	2	.	-3	3	1	.	.
COc1ccc(Oc2c(OC)cc(NCc3ccc(CN)cc3)c3ncccc23)cc1	20	95*	.	22	4	24	33*	-5	Beacon interf DR=>99
COCC(=O)N(C)C[C@H]1N[C@@](C)(C(=O)OC)[C@H]2C(=O)N(C)C(=O)[C@@H]12	-6	86*	0	5	-9	-1	0	3
COc1ccc(/C=C2\SC(=O)N(CCCC(=O)Nc3cc(Cl)ccc3C(=O)O)C2=O)cc1	12	-10	-10	-5	1	-2	.	.
CC(=O)Nc1ccc(C(=O)N/N=C/C2CC3C=CC2C3)cc1 (stereo unspecified)	-6	-2	-8	1	-2	0	.	.
O=C(NCCCO)/C(=C\c1ccco1)NC(=O)c1ccco1	-7	1	-4	2	2	0	.	.
CCOc1cccc2cc(-c3nnc(NCc4ccc5c(c4)OCO5)s3)c(=O)oc12	0	70*	1	1	3	33	0	-5
Cc1nnc(NC(=O)c2cc(-c3ccco3)nc3ccccc23)s1	-4	96*	.	25	21	27	18	1
O=C(Nc1cccc(N2CCCC2)c1)c1cccs1	23	59*	-8	7	1	17	3	5
Cc1cccc(OCC(=O)Nc2cccc(-c3nnc(-c4ccccc4)o3)c2)c1C	-4	57*	2	2	-1	0	-2	-3
CCOc1cc(/C=C2/NC(=S)NC2=O)ccc1OCc1ccc([N+](=O)[O-])cc1	8	52*	0	-6	8	21	3	9
Cc1ccccc1C#N	9	0	-6	1	0	0	.	.
Cc1cccc(C)c1NC(=O)CN(C)C(=O)C1CC(=O)N(c2cccc3ccccc23)C1 (stereo unspecified)	1	-1	-5	-4	-1	0	.	.
CCN(CC(=O)Nc1ccc2c(c1)OCCO2)C(=O)CSCC(=O)Nc1ccc(C)cc1	6	-1	-6	8	3	-1	.	.
CC(=O)c1ccc(C(=O)Nc2sc3c(c2C(N)=O)CCN(Cc2ccccc2)C3)cc1	.	84*	.	-6	-13	2	10	3
COc1ccccc1C(=O)NC(=S)Nc1ccc(N2CCCC2)cc1	34	68*	8	9	2	4	5	4
Cc1ccc(Cn2c(SCc3cccnc3)nc3c2c(=O)n(C)c(=O)n3C)cc1	-5	108*	-6	0	6	2	7	5
CCc1ccc(NC(=O)C(=O)c2ccccc2NC(C)=O)cc1	-1	-6	0	-4	-2	0	.	.
O=C(CNC(=O)/C=C/c1ccco1)N=Nc1c(O)[nH]c2ccccc12	38	93*	93*	105*	98*	72*	82*	-3	Beacon interf DR=>99
CCOc1ccc(NC(=O)CCCc2cc(-c3ccc(OCC)cc3)on2)cc1	5	57*	-7	-2	5	0	1	4
SMILES	Rpn11 block	DNMT1 block	Scp1 inh	SUMO1 PPI mod	STEP block	LMPTP block	DNMT1 inh conf	DNMT1 interf	others
Cc1cc(C)n(-c2ccc(C(=O)Nc3nc4ccccc4s3)cc2)n1	2	-9	-2	6	-1	-2	.	.
CCOC(=O)C1C(=O)CC(=O)CC1CC(C)SCC (stereo unspecified)	-1	79*	-7	3	-9	0	1	4
O=C(OCC(=O)N1N=C(c2ccc(Cl)cc2)CC1c1ccco1)c1cccnc1 (stereo unspecified)	15	81*	17	9	-1	10	3	3
Cc1c(CN(C)C)c2c(n1C)C(=O)c1ccc(Br)cc1-2	-2	4	7	-22	1	2	.	.
COc1cccc(N2CC34C=CC(O3)C(C(=O)O)C4C2=O)c1 (stereo unspecified)	-9	53*	32	5	-4	-1	6	6
COc1cc(C#Cc2ccc3cc(CCO)oc(=O)c3c2)cc(OC)c1	7	-12	-6	-19	-2	0	.	.
O=[N+]([O-])c1ccccc1/C=C/C=N/n1c(-c2cc(-c3ccccc3)n[nH]2)n[nH]c1=S	5	53*	15	11	7	-10	20	-4
CC1Cc2ccccc2N1C(=O)COc1ccc2c(c1)OCO2 (stereo unspecified)	1	1	-4	-3	0	-1	.	.
CCOc1ccc(-n2c(O)c(/C=N/NC(=O)C3COc4ccccc4O3)c3ccccc3c2=O)cc1 (stereo unspecified)	14	-8	-17	-11	5	0	.	.
C=CCN1C(=O)c2ccc(C(=O)N(CCOC)c3c(N)n(CCCC)c(=O)[nH]c3=O)cc2C1=O	-7	0	-4	-13	6	1	.	.
Cc1csc(SCC(=O)Nc2cc([N+](=O)[O-])ccc2F)n1	-1	5	-15	-25	-2	0	.	.
COC(=O)Cc1ccc(NC(=S)NCCSc2ccc(Cl)cc2)cc1	-2	-2	-8	1	0	2	.	.

Screening results deposited in PubChem by Sanford-Burnham Center for Chemical Genomics.
